assay: Toxicity liver stage against HepG2, at 10uM; assay type: cell-based; set-up: test concentration 10 uM, cell line HepG2-A16-CD81EGFP; conditions: human, HepG2-A16-CD81EGFP cells; read-out: INHIBITION
Outline: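 Uninfected HepG2-A16-CD81EGFP cells, 3 × 10^3 per well, 1536-well, plated on prespotted compound at 10 μM final, parasite-free screening media added to match infected plates; puromycin 10 μM positive, DMSO 0.5% negative; run in parallel with 48 h PbLuc assay at 37 °C, 5% CO2; viability by CellTiter-Glo luminescence, normalized to controls.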

Row | SMILES | cytotoxicity at 10 µM [%]
1 | COc1ccc(-c2cc(N)on2)cc1OC | -9.85
2 | Cc1c(C(=O)O)oc2ccc(I)cc12 | -1.87
3 | O=C(NC[C@H]1OC[C@@H](NC2CCCCC2)[C@@H]1O)Nc1ccccc1 | -11.6
4 | CC(C)(C)C(=O)N1C[C@@H](F)[C@@H](OCc2nc3ncccc3[nH]2)C1 | 2.97
5 | NC(=O)CN1CCC2(CC1)CC(=O)c1ccc3ccccc3c1O2 | 1.76
6 | CSc1ncccc1C(=O)NCCC(O)c1cccs1 (stereo not given) | -4.68
7 | O=C(Nc1cccnc1)c1ccc(-n2cncn2)nn1 | 4.48
8 | CN(C)CCN1C(=O)CCCC12CCCN(Cc1ccc[nH]1)C2 (stereo not given) | -10.1
9 | Cc1noc(C)c1CN1CCCC2(CCN(C(=O)N3CCOCC3)C2)C1 (stereo not given) | 3.35
10 | O=C(C1CCCO1)N1CCCn2c(nnc2Cn2cccc2)C1 (stereo not given) | 16.4
11 | Cc1nnc([C@H]2C[C@H]3OCC[C@H]3N(S(=O)(=O)C3CC3)C2)o1 | -4.11
12 | N#Cc1ccc(OC[C@]23COC[C@H]2CN(Cc2nccs2)C3)nc1 | 2.37
13 | CCC1=N[C@@]2(CC[C@@H]3CN(C(=O)Nc4ccccc4)C[C@@H]32)C(=O)N1C | 16.8
14 | CCn1cc2c(n1)C(COC)CN(C(=O)COc1ccccc1)C2 (stereo not given) | -2.88
15 | CC(C)(C)n1cc(C(=O)NCCCn2ccnc2)c2cccnc21 | 0.698
16 | c1csc(CN2CC[C@H]3C[C@H](c4ccncn4)O[C@@H]3C2)c1 | 1.17
17 | COCC(=O)NCc1ccc(-c2ncncc2C(=O)N(C)C)cc1 | 3.02
18 | Cc1cc(-c2cnc(N3CCCC(C)C3)nc2C(C)C)on1 (stereo not given) | 3.05
19 | COCCn1c(=O)n(C)c(=O)c2ccc(C3CCN(C(C)=O)CC3)nc21 | 4.89
20 | c1cncc(N2CCC(c3ccncc3)CC2)c1 | 2.59
21 | CC1(C(N)=O)CN(CC2CCOCC2)CCO1 (stereo not given) | -0.74
22 | NCC(=O)N1CCC(c2cncc(Oc3cccnc3)n2)CC1 | -9.08

Row | SMILES | cytotoxicity at 10 µM [%]
23 | CC(C)Oc1ccc(C(=O)N2CC[C@H](O)[C@@H](n3ccnc3)CC2)cc1 | -12.8
24 | CC(=O)N1CCCC(c2ccc3sc(N)nc3n2)C1 (stereo not given) | 0.248
25 | CNc1cccc(C2CCCN(C(=O)c3ccn(C)n3)C2)n1 (stereo not given) | -13.4
26 | Cc1nc(-c2ccc(C(=O)O)cc2)cc(C2CCN(C(C)C)CC2)n1 | -6.69
27 | Cc1nc(C)c(CNC(=O)NC2CC(C)(C)OC2(C)C)s1 (stereo not given) | -0.864
28 | CSc1ccc(C(=O)N(c2ccc(F)cn2)C2CCOCC2)o1 | -10.7
29 | Cc1cccc(C)c1CN1C(=O)CC2(CCSC2)C1=O (stereo not given) | 14.9
30 | CCOc1c(Cl)cccc1NS(=O)(=O)c1cc(C)c(C(=O)O)s1 | 2.13
31 | CCOCCCC(=O)Nc1c(-c2ccc(F)cc2)ncn1C | -9.19
32 | Cc1nc(C)n(CC2CN(CCc3ccccc3Cl)CCO2)n1 (stereo not given) | -0.431
33 | CCN(CC)C(CNS(=O)(=O)c1ccc(C(C)=O)cc1)c1ccco1 (stereo not given) | -20.1
34 | CC(C)C(NC(=O)c1ccco1)C(=O)N1CCC2(CC1)OCCO2 (stereo not given) | 6.05
35 | CN(C)C(CNC(=O)N(Cc1ccco1)C1CC1)c1cccs1 (stereo not given) | 3.06
36 | COc1ccnc(N(C)Cc2ccco2)n1 | 14
37 | Cc1cccc2c(CCNC(=O)NCC[S+](C)[O-])c[nH]c12 (stereo not given) | 9.62
38 | COc1ccc(C2(NC(=O)C3CC(=O)N(C)C3)CCCC2)cc1 (stereo not given) | 14.7
39 | CN(CCCc1cc(-c2cccc(F)c2)n[nH]1)C(=O)Cn1cncn1 | -129
40 | COc1ccccc1OCCN(C)c1cc(C)nc(N)n1 | 10.4
41 | Cn1cc(CNc2ccc(CCO)cc2)c(-c2ccncc2)n1 | 5.82
42 | COCC(=O)Nc1cc(Br)cnc1OCC(F)(F)F | -5.6
43 | CCN(C)CC1CCN(c2ncc(Br)cn2)C1 (stereo not given) | -2.55
44 | CC(NCCCN1CCCN(C)CC1)C(C)(C)C (stereo not given) | 29.9

Row | SMILES | cytotoxicity at 10 µM [%]
45 | Cc1cc(F)cc(S(=O)(=O)Nc2ccn(CCCC#N)n2)c1 | 18
46 | CCn1c(CN2CCOC(Cn3cccn3)C2)nc2c(F)cccc21 (stereo not given) | -3.43
47 | CCc1noc(CN(C)CCC(=O)Nc2ccccc2C#N)n1 | 9.69
48 | COc1ccc(S(=O)(=O)Cc2cc(C)on2)cc1 | 7.55
49 | NC(=O)C1CCCN1Cc1ccccc1NC(=O)Cc1cccs1 (stereo not given) | 7.31
50 | CC(C)C(C)NC(=O)CCN1C(=O)CCc2cc(F)ccc21 (stereo not given) | 8.91
51 | Cc1cnn(CCCNC(=O)NC2CCN(CC(F)(F)F)C2=O)c1 (stereo not given) | 5.79
52 | COc1ccccc1CN(Cc1nc2c(cnn2C)c(=O)[nH]1)C1CC1 | 15
53 | CC(C)(O)CNc1ccc(C#N)c(C(F)(F)F)c1 | 1.23
54 | Cc1nc(C)c(CNC(=O)N2CCc3ccccc3C2CO)s1 (stereo not given) | 23.7
55 | Cn1ccc(C(=O)NC2CCC23CCN(C(=O)c2ccnnc2)CC3)c1 (stereo not given) | -72
56 | CCOCC(=O)N1CC[C@H]2[C@@H]1CCC(=O)N2Cc1csc(C)n1 | -85.2
57 | CS(=O)(=O)N[C@@H]1CN(C(=O)c2cnccn2)[C@@H]2CCCO[C@@H]21 | -73.4
58 | Cc1cc(C(=O)N2CC[C@H]3C[C@H](c4ccncn4)O[C@@H]3C2)no1 | -78
59 | CC(=O)N1CCO[C@@H]2CN(C(=O)c3cc(C)oc3C)CC[C@@H]2C1 | 10.5
60 | CCCNC(=O)c1cc2c(c3ccccc3n2C)n1C(=O)N(C)C | 0.539
61 | C[C@H](O)CNc1cc(-c2ccccc2)ncn1 | -11.2
62 | Cc1ncncc1-c1ccnc(NC(C)C)n1 | -0.279
63 | CN1CCN(CC2CC2)C(=O)c2cnc(N3CCOCC3)nc21 | -10.3
64 | Cc1csc2ncc(-c3ccnc(N4CCCN(C)CC4)n3)c(=O)n12 | -6.97
65 | COCC1CCN(C(=O)c2cn(Cc3cccc(C(F)(F)F)c3)nn2)C1 (stereo not given) | -0.695
66 | CC1CN(CCC(=O)NCCc2cccnc2)Cc2ccccc2O1 (stereo not given) | -3.34

Row | SMILES | cytotoxicity at 10 µM [%]
67 | CCN(CCn1cccn1)Cc1nc(-c2cc(F)ccc2F)oc1C | -1.57
68 | COc1ccc(C(=O)N2CCN(C(=O)CCCc3cn[nH]c3)CC2)cc1 | -5.63
69 | NC(=O)CN1CCC(C(=O)NCC(O)c2cccc(F)c2)CC1 (stereo not given) | 10.8
70 | CCNc1ncc(C(=O)NCc2cccc(OC(F)(F)F)c2)cn1 | -2.94
71 | Cc1ccc(S(=O)(=O)NC2CC2)cc1C | -10.6
72 | CCC(O)CNC(=O)c1coc(COc2ccc3sc(C)nc3c2)n1 (stereo not given) | 16.3
73 | c1csc(-c2noc(CN3CCc4cncnc4C3)n2)c1 | -9.5
74 | Cc1cc(CN2CCN(C(=O)NCc3csc(C)n3)CC2)no1 | -17.6
75 | O=c1[nH]c(CCN2CCCC2Cn2cncn2)nc2ccccc12 (stereo not given) | -5.48
76 | COc1ccccc1C(O)CNC(=O)NCc1cc[nH]n1 (stereo not given) | -8.81
77 | CC(C)c1nc(C2CCCN2Cc2nccn2CC(F)(F)F)no1 (stereo not given) | -18.9
78 | CN(Cc1nnc2n1CCC2)C(=O)c1ccc2c(c1)OCCCO2 | -8.68
79 | Cc1csc(N2CCN(C(=O)CCCNc3ncccn3)CC2)n1 | -16.3
80 | Cc1cccc(OCCC(=O)NC(C)c2nnc3n2CCC3)c1 (stereo not given) | -12.8
81 | COc1ccc(CNC(=O)Nc2ccc(N3CCCC3)nc2)cc1O | -18.1
82 | COCc1nc(C(=O)N2CCCC(n3nc(C)nc3C)C2)cs1 (stereo not given) | -24.1
83 | CCn1ccnc1CN1CCN(C(C)C(=O)N2CCC(C)CC2)CC1 (stereo not given) | -10.7
84 | Cc1ccc(NC2CCN(C(=O)CCNS(C)(=O)=O)CC2)nn1 | -5.58
85 | Cc1cc(C)n(CC2CCCN2CCS(=O)(=O)c2ccccc2)n1 (stereo not given) | -7.23
86 | Cc1cc(CN2CCCC2c2noc(C)n2)no1 (stereo not given) | 2.48
87 | Cc1ccc(N2CCCC(NCC(=O)NC3CCOCC3)C2)nn1 (stereo not given) | 3.08
88 | c1ccc2sc(N3CCOC(Cn4cccn4)C3)nc2c1 (stereo not given) | -12.8

Row | SMILES | cytotoxicity at 10 µM [%]
89 | CCCn1nc2c(cc1=O)CN(CC(=O)Nc1nnc(C)s1)CC2 | -11.3
90 | COCCN1CCCN(C(=O)NC(C)Cn2ccnc2)CC1 (stereo not given) | -9.29
91 | O=C(c1cc(F)ccc1F)C1CCN(C(=O)c2cccnc2O)CC1 | -3.99
92 | Cc1ccsc1CN1CCC2(CC1)CC(OCc1cccnc1)CO2 (stereo not given) | 3.45
93 | c1cnc(NC2COC3(CCN(Cc4cc[nH]n4)CC3)C2)nc1 (stereo not given) | -1.17
94 | COc1cc(N2CCC3(CC2)CC(N2CCN(C)CC2)CO3)ncn1 (stereo not given) | -9.11
95 | COc1ccc(OC)c(CN(Cc2ccco2)Cc2[nH]cnc2C)c1 | -2.51
96 | OCCN1CC2(CCN(CC3CC3)CC2)c2ccccc21 | 6.4
97 | O=S(=O)(NC1CCC12CCN(CC1CC1)CC2)c1ccccc1 (stereo not given) | -7.82
98 | CC(=O)CN1CC2(CCNCC2)COc2ccccc2S1(=O)=O | 3.13
99 | Cc1cccc(CNC2CCCc3c2cnn3Cc2ccccc2)c1 (stereo not given) | -16.6
100 | O=C(NCc1ccccn1)[C@@H]1COC[C@H]2CN(C3CCC3)C[C@H]21 | -79.1
101 | Cc1nn(C)c(N(C)C)c1CNCc1cccnc1-n1cncn1 | -0.313
102 | COc1cc(CNC2CCCc3c2cnn3C)cc(OC)c1 (stereo not given) | -6.85
103 | COCCN(C)C[C@@H]1CCC[C@@H]2CN(c3ncccn3)C[C@@H]21 | 4.79
104 | CCS(=O)(=O)N1CCN(CCn2cccn2)c2nc(C)ccc2C1 | 9.88
105 | COCCN(C)C1COC2(CCN(Cc3cccc(F)c3)CC2)C1 (stereo not given) | -79.3
106 | O=C(c1ccnnc1)N1CCN2C[C@H](Oc3cccc(F)c3)C[C@H]2C1 | -1.96
107 | COCCn1cc2c(n1)C(CNCc1nccs1)OCC2 (stereo not given) | -0.726
108 | COCc1nn(CC2CC2)c2c1CN(Cc1ccco1)CC2 | 2.35
109 | CNC(=O)c1ccc2c(c1)C1(CCN(CC3CC3)CC1)C(=O)N2 | -0.843
110 | O=S(=O)(c1cccs1)N1CCCn2cnc(CO)c2C1 | 5.89

Reference: ChEMBL document CHEMBL4513216, “Probing the Open Global Health Chemical Diversity Library for Multistage-Active Starting Points for Next-Generation Antimalarials” (ACS Infect Dis, 2020)
